Reference: ChEMBL document CHEMBL1140013, “The 1,4-naphthoquinone scaffold in the design of cysteine protease inhibitors” (Bioorg Med Chem, 2007)
Activity calls are given as the source filed them. No cut-off for these calls is given here.

Key:
[1] = biological target: Pancreatic elastase (Sus scrofa) (UniProt P08419+P00772); test: Inhibition of pig pancreatic elastase; format: protein assay
Procedure, shortened: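 Porcine pancreatic elastase (50 µM stock) was incubated with inhibitor (DMSO stock) in 0.1 M Hepes pH 7.2 for up to 2 h. Timed aliquots were assayed on Suc-Ala-Ala-Ala-4-nitroanilide, following absorbance at 390 nm for 50 s.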

Papain (Carica papaya) [2] = biological target: T1, Papain (Carica papaya) (UniProt P00784); test: Inhibition of papain at 65 uM after 30 mins
T1 sequence (whole entry): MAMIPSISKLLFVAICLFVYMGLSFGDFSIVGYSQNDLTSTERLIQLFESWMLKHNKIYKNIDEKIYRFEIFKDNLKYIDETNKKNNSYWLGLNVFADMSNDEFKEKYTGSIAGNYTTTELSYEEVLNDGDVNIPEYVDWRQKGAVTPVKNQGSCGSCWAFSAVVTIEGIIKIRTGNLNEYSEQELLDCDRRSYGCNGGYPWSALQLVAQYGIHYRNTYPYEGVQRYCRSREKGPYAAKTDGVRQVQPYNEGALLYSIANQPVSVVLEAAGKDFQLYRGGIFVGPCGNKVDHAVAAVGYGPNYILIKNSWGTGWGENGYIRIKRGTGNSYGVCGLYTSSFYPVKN
Procedure, shortened: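 Papain activated 30 min at 25 °C in 50 mM potassium phosphate pH 7.0 with 2.5 mM EDTA and 2.0 mM DTT. Inhibitor in DMSO added to the enzyme in EDTA-only buffer, with control incubations run in parallel. Aliquots went into BAPA substrate in buffer with EDTA and DTT. p-Nitroaniline release read at 410 nm for 4 min at 25 °C.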

Cathepsin B (Bos taurus) = Cathepsin B (Bos taurus) (UniProt P07688); test: Inhibition of bovine spleen cathepsin B
Procedure, shortened: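 Cathepsin B (10 U/mL) was activated 15 min at 25 °C in 20 mM sodium acetate pH 5.0 with 1.0 mM EDTA and 30 mM DTT. It was then pre-incubated with inhibitor (DMSO stock) in acetate/EDTA buffer (Kitz–Wilson method). Aliquots were assayed on Z-S-Lys-ONp with 2.0 mM DTT, following p-nitrophenol at 326 nm for 3 min at 25 °C. k_obs came from ln(v/v0) versus time, using 4–6 inhibitor concentrations.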

Papain (Carica papaya) [3] = biological target: T1, Papain (Carica papaya); test: Inhibition of papain at 1.3 mM after 20 mins
Procedure, shortened: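 Papain was pre-incubated with inhibitor at 1.3 mM for 20 min. Residual activity on BAPA was read at 410 nm and reported as % inhibition.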

Compound | Activity [1] | also measured
O=C1C=CC(=O)c2ccccc21 | inactive | inhibition (Papain (Carica papaya) [2]): 49.5%
CCOC(=O)CNC1=CC(=O)c2ccccc2C1=O | inactive | Kinact (Cathepsin B (Bos taurus)): 14 µM
O=C1C=C(Br)C(=O)c2ccccc21 | inactive | –
CC(=O)Oc1cccc2c1C(=O)C=CC2=O | inactive | –
CNC1=C(Br)C(=O)c2ccccc2C1=O | inactive | –
CNC1=CC(=O)c2ccccc2C1=O | inactive | –
CCOC(=O)[C@H](Cc1ccccc1)NC1=C(Br)C(=O)c2ccccc2C1=O | inactive | –
CCOC(=O)[C@H](Cc1ccccc1)NC1=CC(=O)c2ccccc2C1=O | inactive | –
O=C1C=C(O)C(=O)c2ccccc21 | inactive | inhibition (Papain (Carica papaya) [3]): 82%
CC1=CC(=O)c2c(C)ccc(C)c2C1=O | inactive | –
CCOC(=O)CNC1=C(Br)C(=O)c2ccccc2C1=O | inactive | Kinact (Cathepsin B (Bos taurus)): 55.9 µM
O=C1C(Cl)=C(Cl)C(=O)c2ccccc21 | inactive | –
CCOC(=O)[C@H](Cc1ccccc1)NC1=C(Cl)C(=O)c2ccccc2C1=O | inactive | –
O=C1C(Cl)=C(N2CCOCC2)C(=O)c2ccccc21 | inactive | –
CCOC1=CC(=O)c2ccccc2C1=O | inactive | Kinact (Cathepsin B (Bos taurus)): 797 µM
O=C1C=CC(=O)c2c(O)cccc21 | inactive | inhibition (Papain (Carica papaya) [2]): 60.4%
CCOC(=O)CNC1=C(Cl)C(=O)c2ccccc2C1=O | inactive | –
CC1=CC(=O)c2ccccc2C1=O | inactive | –
CC(C)CCNC(=O)[C@H](CC(C)C)NC1=CC(=O)c2ccccc2C1=O | inactive | –
